Measurements as given in article PMC6868880 (ACS Omega, 2019).
In brackets after ≈: the same amount, converted by molar mass. Read-outs that look alike come from different tables or passages of the source. Where no end group is shown, it is not given here.

Tests used:
[1] = system: Trichophyton rubrum; experiment: MIC, filamentous fungi, Trichophyton rubrum; type: cell-based; details: ATCC28189, read-out: MIC Tr
Outline: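 T. rubrum ATCC 28189 was grown on potato dextrose agar, and inocula were prepared in RPMI 1640 medium. MIC was determined following CLSI M38-A2 for filamentous fungi.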

[2] = system: Escherichia coli; experiment: MIC determination against bacteria; type: cell-based; details: read-out: MIC Ec
[3] = system: Candida albicans; details: cited from earlier work
[4] = system: human erythrocytes; details: cited from earlier work
[5] = system: Candida parapsilosis; experiment: MIC, broth microdilution, Candida parapsilosis; type: cell-based; details: Table 5; CLSI M27-A3 with modifications, Lambert–Pearson plot; ATCC 22019
Outline: (§1)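 Yeasts were precultured in liquid YPD at 37 °C, 70 rpm, for 24 hours. MIC was determined by CLSI M27-A3 broth microdilution, modified for turbidimetric detection. The assay used MOPS-buffered RPMI 1640 without sodium bicarbonate, with cell density read at 600 nm. MIC was derived from a Lambert–Pearson plot of cell density.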

[6] = system: rabbit erythrocytes; details: cited from earlier work
[7] = system: Pseudomonas aeruginosa; experiment: MIC determination, Pseudomonas aeruginosa; type: cell-based; details: Table 5; Mueller Hinton broth, CLSI M7A9 with modifications, triplicate; ATCC 27853
Outline: (§2)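 Bacteria pre-cultured overnight at 37 °C/5% CO2 in culture medium as inoculum. MIC of test peptides determined by broth dilution in Mueller Hinton broth following CLSI M7A9 with modifications for bacteria. All tests run in triplicate.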

[8] = system: Listeria monocytogenes; experiment: MIC determination, Listeria monocytogenes; type: cell-based; details: Table 5; Mueller Hinton broth, CLSI M7A9 with modifications, triplicate; ATCC BAA-679/EGD-e
Outline: as §2

[9] = system: Candida auris; experiment: MIC, broth microdilution, Candida auris; type: cell-based; details: Table 5; CLSI M27-A3 with modifications, Lambert–Pearson plot; DSMZ-No. 21092
Outline: as §1

[10] = system: Candida albicans; experiment: MIC, broth microdilution, Candida albicans; type: cell-based; details: Table 5; CLSI M27-A3 with modifications, Lambert–Pearson plot; ATCC 24433
Outline: as §1

[11] = system: mammalian cell line; details: in vitro; cited from earlier work

C[C@@H]1[C@H](O)[C@@H](C)/C=C/C=C/C=C/C=C/C=C/C=C/C=C/[C@H](O[C@@H]2O[C@H](C)[C@@H](O)[C@H](N)[C@@H]2O)C[C@@H]2O[C@](O)(C[C@@H](O)C[C@@H](O)[C@H](O)CC[C@@H](O)C[C@@H](O)CC(=O)O[C@H]1C)C[C@H](O)[C@H]2C(=O)O [amphotericin B]
MIC [1]: 0.125 µg/mL (≈ 0.135 µM)

CC1(C)S[C@@H]2[C@H](NC(=O)[C@H](N)c3ccccc3)C(=O)N2[C@H]1C(=O)O [ampicillin]
MIC [2]: 0.195 µg/mL (≈ 0.559 µM)

OC(Cn1cncn1)(Cn1cncn1)c1ccc(F)cc1F [fluconazole]
MIC ([3]; against Candida albicans): 8 to 16 µg/mL

SRSELIVHQRLF-NH2 [Cm-p5]
hemolytic activity [4]: nonhemolytic
MIC C. parapsilosis [5]: 32 µg/mL
hemolytic activity [6]: nonhemolytic
MIC Pseudomonas aeruginosa [7]: >100 µg/mL
MIC ([3]; against C. albicans, native peptide): 10 µg/mL
fungistatic action, concentration range ([3]; against Candida albicans): 10 to 40 µg/mL
MIC Listeria monocytogenes [8]: >100 µg/mL
MIC C. auris [9]: 11 µg/mL
MIC C. albicans [10]: 10 µg/mL
toxicity against a mammalian cell line [11]: did not exhibit any toxicity
